Sequences and labels used below:
B1: tRNA (parent)
chain: GUUCCGUUGGCGUAAUGGUAACGCGUCUCCCUCCUAAGGAGAAGACUGCGGGUUCGAGUCCCGUACGGAACG

The text below walks through data of the RNAGym collection of RNA variant scans (doi:10.1126/science.aae0568).

Fewer inactive variants are shown than the library holds.

In this data set the parent is B1. As to the kind of experiment: yeast fitness relative to wild type (ratio to wild type); higher = fitter; tRNA-Arg(CCU), competitive growth, 37 C, YPD. The essentials:
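Variants of the tRNA-Arg(CCU) gene were chemically synthesised with a 3% per-site mutation rate across 69 sites and placed at the native genomic locus in Saccharomyces cerevisiae. Six parallel replicates of the pooled strains were competed in YPD at 37°C for 24 hours, and gene amplicons from the start and end populations were read by 100-nucleotide paired-end sequencing. Darwinian fitness relative to wild type was derived from changes in genotype frequencies. Genotypes required ≥ 100 starting reads, and estimates < 0.5 were set to 0.5.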
Take A43C G58A: the yeast fitness was determined as 0.944.
To A43G C60G belongs 0.734; to A42G C46G, 0.886; to A42G C46A, 0.908.
Then A40U C60A, with 0.604; and G41A A43C C49G A57G, with at most 0.5.
To G44C C49G U59A belongs at most 0.5; to A43C C61G, 0.66; to G41A C49U G63A, 0.678.
A42G A57U G67C: the yeast fitness was at most 0.5.
As for A43C G68U, the yeast fitness was found to be 0.868.
A43U G50C A65C: the yeast fitness came out at 0.556.
As to G41A C49A C62U G68C, the yeast fitness was at most 0.5.
To G44A C49G A70U belongs at most 0.5; to A40G G48C C61G A65U, at most 0.5.
With A43G G68A, the yeast fitness worked out at 0.873.
Then A45C C55U A69C, with at most 0.5.
Then G41C G48A, with 0.981; and A42G C55U, with 0.688.
For the variant A42G A45C G48C, the yeast fitness is at most 0.5.
Consider A43G A45G A70G, for which the yeast fitness was found to be 0.532.
As to G44C C49U U64G G67A, the yeast fitness was found to be 0.512.
Then A40U C61G G68C, with 0.571; and A45G U53G C66U A69U, with at most 0.5; and A45U A57U, with 0.744.
Then A40U G56C, with 0.651; and A42G G50A, with 0.842.
To A40U C46G G68C belongs at most 0.5.
On to A42G G48A, for which the yeast fitness is 0.863.
Then G41C A65C, with 0.794; and A45G U47C G48C U59A, with 0.576; and A42G C46U A57C, with at most 0.5.
Consider A40U A42C G44A G51A A65G, for which the yeast fitness came to 0.542.
To A42C A57U C66U belongs at most 0.5.
Then A45G C46U G51C G67C, with at most 0.5; and G44A A45G G51C, with at most 0.5; and G44A A57G, with 0.688.
Then A40U C61G G68C A70G, with at most 0.5; and A42G A65C A69C A70G, with 0.577.
Regarding A45C A65G C66U, the yeast fitness stood at 0.679.
To A40U C49A A57G C62U belongs at most 0.5; to A45C U47C U64C A65C, 0.725; to G41A C60A C61U A69U, at most 0.5.
For the variant A45G C62G, the yeast fitness came out at 0.832.
To A45G C62A belongs 0.8; to G41C C46G U59C C60U, at most 0.5.
Then A45G U59C, with 1.03; and A42G C46U A65C, with 0.665; and A42U A45U A69U, with 0.707.
Then G41A C55A, with 0.661.
Regarding A42G C49G C61G, the yeast fitness is at most 0.5.
In the case of A40G G63A G67A, the yeast fitness was at most 0.5.
As to A42G A43U C46U C62U, the yeast fitness was 0.551.
Then A40C G52C G67A, with 0.55; and G41A U53G U64A, with at most 0.5; and A40C G58A, with 0.962.
On to A42U G44C U54A C66U G67A, for which the yeast fitness is at most 0.5.
On to A45G G58A, for which the yeast fitness was 1.04.
To G41A C61U belongs 0.786; to G44A U47C, 0.979; to A45G C46U G51C, at most 0.5.
To A40U G58C belongs 0.945.
For the variant A40U G58U, the yeast fitness is 0.768.
Then A42C C61G A65U, with 0.539.
Consider A42U G44A, for which the yeast fitness came out at 1.01.
As to A42U G52C, the yeast fitness is 0.694.
To A40U A45U belongs 0.941.
Consider A40U A45G, for which the yeast fitness stood at 0.816.
Turning to A43C G63U, the yeast fitness was 0.638.
For A40G C62U A65C C66A, the yeast fitness was at most 0.5.
As to A43C C49G A57G, the yeast fitness came out at 0.591.
In the case of G41A G52A A69C, the yeast fitness amounted to 0.53.
As to G41A G58A, the yeast fitness came out at 1.
Then G44A C49G A65U, with 0.547; and A45C G50C, with 0.604; and G41A A42G A70U, with at most 0.5.
On to A42C G48C A70U, for which the yeast fitness was determined as 0.666.
To A43U C46A A65C belongs 0.688; to A42C G48A G50A C61G, 0.553.
As for A42U C55G, the yeast fitness stood at 0.616.
Then G41A G48C G67C, with at most 0.5; and A45G C66A, with 0.581; and A42U U53C, with 0.732.
A42G A57C: the yeast fitness turned out to be 0.7.
To G44C C46G C55U belongs at most 0.5; to A40C U47C, 0.904; to A43G U47C A65U, 0.668.
With A43C G44A U59A, the yeast fitness was found to be 0.593.
To A43U C62A A65U C66U belongs at most 0.5; to A43U C49G A69C, 0.512; to A42G G63A, 0.684.
On to A45U A57G U59C, for which the yeast fitness was 0.597.
To A43C C66U belongs 0.948; to G41C A65C A70U, 0.641; to G41C G63C A65U, at most 0.5.
On to A40U U59A, for which the yeast fitness was 0.678.
To A40C G50A belongs 0.619.
In the case of A43C U53A, the yeast fitness is 0.662.
On to A40G A45C C60A, for which the yeast fitness is at most 0.5.
As for A43C C46U, the yeast fitness stood at 1.03.
Then A40C U47A A69G, with 0.54; and A43C A70G, with 1.05; and A40G A43G C55U, with 0.565.
Then A42C C62U, with 0.829; and A42C C62A, with 0.719.
For A43U A65G, the yeast fitness is 1.01.
Then A42U A43U C62A A65U A69G, with 0.567.
G41C A42G G51A: the yeast fitness stood at 0.538.
Then A45G A57U, with 0.751; and A40U G44C U53G, with at most 0.5; and A45C C55U, with 0.692.
For A42C U59A A69U, the yeast fitness was determined as 0.528.
As for A42G C62A, the yeast fitness is 0.786.
To A43U G56C belongs 0.702; to A40U A43C G67U, 0.724; to G41C A42G G51A A69C, at most 0.5.
Then A42G A65G, with 0.735; and A43G G50C, with 0.728.
In the case of A45G C61U, the yeast fitness amounted to 1.03.
Take A42C A45C G48A A70G: the yeast fitness is 0.632.
For A40G G51C A57U, the yeast fitness is at most 0.5.
With A42G U64C, the yeast fitness was 0.904.
To A42G U64A belongs 0.724; to A40U U54C C60A, at most 0.5.
As to A45C G50A C62U, the yeast fitness turned out to be 0.868.
On to A40C U64C, for which the yeast fitness turned out to be 0.912.
Then A43G G51A A69C, with at most 0.5.
For the variant A42C G56A, the yeast fitness worked out at 1.01.
To A45U A65C belongs 0.801; to A45C G68C, 0.839; to A45C G48A A70U, 0.654.
For A42U A43G G48C U53A A70C, the yeast fitness worked out at 0.525.
For the variant A42G C46G C49U, the yeast fitness came to 0.744.
As for A42U G52A G67U, the yeast fitness is 0.783.
With A42C A45C G48A A65G, the yeast fitness was found to be 0.671.
Then A40U U53A, with 0.774; and A40U U53G, with 0.638; and A42G G44C C60G, with 0.606.
A42G C61G C66U: the yeast fitness was at most 0.5.
In the case of A43C C46A G48C G63A, the yeast fitness was determined as 0.62.
Then G44A A57U C66U, with 0.547; and G44C U47C G58A, with 0.766.
Then A43U U54C, with 0.92; and A43U U54A, with 0.683.
To A43U G44A C46A belongs 0.654; to A40G G44A A70G, 0.567; to A40U U47A, 0.856.
On to A42G G68C, for which the yeast fitness is 0.798.
With A43G G56A C66U G68U, the yeast fitness turned out to be 0.557.
In the case of G44C U54C C60A, the yeast fitness was at most 0.5.
For A40U A42G A57U, the yeast fitness was 0.576.
On to A40G G68U, for which the yeast fitness amounted to 0.857.
As for A43U C55A A65U, the yeast fitness turned out to be 0.515.
For the variant A40U A45U C49U, the yeast fitness amounted to 0.63.
Then A42G G56U, with 0.565; and G41A G52C C61U C62U, with at most 0.5; and G44C G50C A57G A65C, with 0.561.
Then A42G C49U, with 0.801; and G44A C60U C62G, with 0.596.
As to G41A A65C, the yeast fitness is 0.67.
As for G41A G52U U64A G68A, the yeast fitness is 0.622.
To A42C A43U G67C belongs at most 0.5; to A40G G56C, 0.725; to G41C A42U U64C G68C, at most 0.5.
Then A40G G44C, with 0.676; and A43C A45G G58C, with 0.685; and G44C A45G, with 0.958.
